Reference: ChEMBL document CHEMBL1132324, “Structure-activity relationships in 1,4-benzodioxan-related compounds. 6. Role of the dioxane unit on selectivity for alpha(1)-adrenoreceptor subtypes” (J Med Chem, 1999)

Tests used:
[1] = molecular target: Adrenergic receptor alpha-2 (Rattus norvegicus) (UniProt P22086+P19328+P22909); assay: The binding affinity was evaluated on alpha-2 adrenergic receptor expressed in rat cortex by using [3H]rauwolscine as radioligand.
How it was run: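 Male Sprague-Dawley rat cerebral cortex membranes, washed in Tris-HCl pH 7.4 and held in buffer with 10 μM pargiline and 0.1% ascorbic acid. Incubated 30 min at 25 °C with 0.5-1.5 nM [3H]rauwolscine; nonspecific binding with 10 μM phentolamine. Filtration, scintillation counting. Ki from Cheng-Prusoff; 2-3 experiments in triplicate.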

[2] = molecular target: T1, Alpha-1A adrenergic receptor (Rattus norvegicus) (UniProt P43140); assay: Antagonist affinity was expressed as apparent pKb at alpha-1 adrenoceptors on isolated rat prostatic vas deferens (Alpha-1A adrenergic receptor).; type: functional, tissue-based
T1 sequence (whole entry): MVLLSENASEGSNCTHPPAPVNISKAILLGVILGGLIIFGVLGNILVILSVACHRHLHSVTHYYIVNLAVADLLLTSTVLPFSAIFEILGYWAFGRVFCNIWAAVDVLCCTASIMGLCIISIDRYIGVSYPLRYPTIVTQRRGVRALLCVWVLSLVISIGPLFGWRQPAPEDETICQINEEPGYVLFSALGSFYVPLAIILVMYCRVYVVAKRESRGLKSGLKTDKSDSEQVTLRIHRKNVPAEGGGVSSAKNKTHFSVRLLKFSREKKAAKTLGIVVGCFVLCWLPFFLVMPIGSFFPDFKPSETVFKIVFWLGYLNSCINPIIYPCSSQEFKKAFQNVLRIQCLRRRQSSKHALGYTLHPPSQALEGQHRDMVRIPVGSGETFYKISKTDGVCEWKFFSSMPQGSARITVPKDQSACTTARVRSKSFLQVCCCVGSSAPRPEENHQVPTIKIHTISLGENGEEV
How it was run: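 Rat prostatic vas deferens in Tyrode with 0.1 μM cocaine. Equilibrated 60 min, primed twice with 10 μM noradrenaline, then a control cumulative (–)-noradrenaline curve recorded isometrically. Antagonist equilibrated 30 min before a repeat curve. Apparent pKb = log(DR−1) − log[B], with DR as the ratio of agonist EC50 with/without antagonist. 2–3 antagonist concentrations, each tested four times.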

[3] = molecular target: T2, Alpha-1D adrenergic receptor (Rattus norvegicus) (UniProt P23944); assay: Antagonist affinity was expressed as apparent pKb at alpha-1D adrenergic receptor on isolated rat thoracic aorta (Alpha-1D adrenergic receptor); type: functional, tissue-based
T2 sequence (whole entry): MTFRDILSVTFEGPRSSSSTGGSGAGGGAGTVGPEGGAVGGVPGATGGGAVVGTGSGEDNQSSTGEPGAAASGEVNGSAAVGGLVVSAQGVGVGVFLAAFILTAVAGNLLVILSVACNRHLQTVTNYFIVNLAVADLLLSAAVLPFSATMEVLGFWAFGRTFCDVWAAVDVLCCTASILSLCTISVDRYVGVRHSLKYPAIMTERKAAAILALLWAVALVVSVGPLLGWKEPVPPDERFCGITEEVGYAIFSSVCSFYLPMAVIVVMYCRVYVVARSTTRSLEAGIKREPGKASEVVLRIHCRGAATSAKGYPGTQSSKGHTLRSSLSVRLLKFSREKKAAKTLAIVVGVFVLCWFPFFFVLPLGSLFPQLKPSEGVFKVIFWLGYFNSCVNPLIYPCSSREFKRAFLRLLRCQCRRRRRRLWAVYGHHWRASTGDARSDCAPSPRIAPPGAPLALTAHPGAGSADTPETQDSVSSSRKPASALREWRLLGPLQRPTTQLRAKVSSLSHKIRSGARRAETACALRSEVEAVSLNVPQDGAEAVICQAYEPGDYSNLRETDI
How it was run: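 Helicoidal strips of rat thoracic aorta at 1 g tension, with 0.1 μM cocaine and 1 μM propranolol. After ≥1 h equilibration, cumulative (–)-noradrenaline curves at 30-min intervals; the third served as control. Antagonist equilibrated 30 min before the fourth curve. Apparent pKb from log(DR−1) − log[B], 2–3 antagonist concentrations, each tested four times.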

Compound `COc1cccc(OC)c1OCCNCC1C(=O)c2ccccc2OC1c1ccccc1` (stereo not drawn) has a pKi [1] of under 6, a pKb [2] of 7.88 and a pKb [3] of 6.98.
